# Molecular target: T1, Adrenergic receptor alpha-2 (Rattus norvegicus, UniProt P22086+P19328+P22909)
# T1 sequence (P22086 whole entry): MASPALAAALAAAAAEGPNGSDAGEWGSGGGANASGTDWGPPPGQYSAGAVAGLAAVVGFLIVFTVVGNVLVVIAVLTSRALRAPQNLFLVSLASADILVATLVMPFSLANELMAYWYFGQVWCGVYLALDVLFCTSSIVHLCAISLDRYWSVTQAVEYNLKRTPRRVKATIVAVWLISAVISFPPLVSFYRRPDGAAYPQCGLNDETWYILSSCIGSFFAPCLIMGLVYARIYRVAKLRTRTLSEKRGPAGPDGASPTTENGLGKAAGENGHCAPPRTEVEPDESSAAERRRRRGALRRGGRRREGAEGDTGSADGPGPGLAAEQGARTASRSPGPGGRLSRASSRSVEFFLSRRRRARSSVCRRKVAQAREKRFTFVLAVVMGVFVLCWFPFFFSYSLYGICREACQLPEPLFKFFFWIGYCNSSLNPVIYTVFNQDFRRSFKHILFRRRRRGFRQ
# T1 sequence (P19328 whole entry): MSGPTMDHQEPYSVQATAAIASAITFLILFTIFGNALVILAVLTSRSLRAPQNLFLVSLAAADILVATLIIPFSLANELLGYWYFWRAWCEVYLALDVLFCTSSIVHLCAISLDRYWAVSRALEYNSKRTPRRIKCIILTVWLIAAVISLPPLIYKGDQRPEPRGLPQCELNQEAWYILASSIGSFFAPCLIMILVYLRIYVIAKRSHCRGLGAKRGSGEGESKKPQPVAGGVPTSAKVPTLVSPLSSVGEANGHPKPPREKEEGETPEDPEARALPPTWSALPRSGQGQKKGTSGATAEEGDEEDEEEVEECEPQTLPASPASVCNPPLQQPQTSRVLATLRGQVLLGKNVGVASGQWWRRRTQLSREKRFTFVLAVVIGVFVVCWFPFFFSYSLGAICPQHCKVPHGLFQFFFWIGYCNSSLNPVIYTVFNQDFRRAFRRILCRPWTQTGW
# T1 sequence (P22909 whole entry): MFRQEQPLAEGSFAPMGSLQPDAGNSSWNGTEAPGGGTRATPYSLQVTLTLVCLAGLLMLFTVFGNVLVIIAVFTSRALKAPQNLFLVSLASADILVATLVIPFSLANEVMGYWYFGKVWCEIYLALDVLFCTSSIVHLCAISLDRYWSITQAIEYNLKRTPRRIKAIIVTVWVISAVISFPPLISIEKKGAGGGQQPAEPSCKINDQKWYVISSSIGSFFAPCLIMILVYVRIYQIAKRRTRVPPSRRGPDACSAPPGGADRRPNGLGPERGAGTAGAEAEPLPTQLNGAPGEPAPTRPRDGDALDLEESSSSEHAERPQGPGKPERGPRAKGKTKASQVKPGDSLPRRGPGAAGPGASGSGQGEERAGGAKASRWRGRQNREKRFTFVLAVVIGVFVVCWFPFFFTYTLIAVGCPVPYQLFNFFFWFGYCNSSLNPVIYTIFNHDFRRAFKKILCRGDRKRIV
# Test: Displacement of [3H]yohimbine from rat brain cortex adrenergic alpha2 receptor after 30 mins by liquid scintillation counting
# Procedure, shortened: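 Cortex homogenized in 5 mM Tris-HCl, 5 mM EDTA pH 7.3, spun three times at 50,000 g, resuspended in 50 mM Tris-HCl, 0.5 mM EDTA pH 7.5. [3H]yohimbine 1 nM final, 10 mg fresh tissue, 30 min at 25 °C. Phentolamine defined nonspecific binding. Ki by Cheng-Prusoff.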
row,Ki,SMILES
1,> 10 µM,N#C/N=C(\NCCCN1CCN(c2ccccn2)CC1)c1ccccn1
2,> 10 µM,N#C/N=C(\NCCCN1CCN(c2cccc(C(F)(F)F)c2)CC1)c1ccccn1
3,0.571 µM,CCOc1ccccc1N1CCN(CCCN/C(=N\C#N)c2ccccn2)CC1
4,0.245 µM,COc1ccccc1N1CCN(CCCN/C(=N\C#N)c2ccccn2)CC1
5,0.318 µM,Cc1cccc(N2CCN(CCCN/C(=N\C#N)c3ccccn3)CC2)c1C
